The source of these data is ChEMBL document CHEMBL2203130, “Sulfanylphthalonitrile analogues as selective and potent inhibitors of monoamine oxidase B” (Bioorg Med Chem Lett, 2012).

The target in series [1] is T1, Amine oxidase [flavin-containing] B (Homo sapiens, UniProt P27338).
T1 sequence (P27338 whole entry): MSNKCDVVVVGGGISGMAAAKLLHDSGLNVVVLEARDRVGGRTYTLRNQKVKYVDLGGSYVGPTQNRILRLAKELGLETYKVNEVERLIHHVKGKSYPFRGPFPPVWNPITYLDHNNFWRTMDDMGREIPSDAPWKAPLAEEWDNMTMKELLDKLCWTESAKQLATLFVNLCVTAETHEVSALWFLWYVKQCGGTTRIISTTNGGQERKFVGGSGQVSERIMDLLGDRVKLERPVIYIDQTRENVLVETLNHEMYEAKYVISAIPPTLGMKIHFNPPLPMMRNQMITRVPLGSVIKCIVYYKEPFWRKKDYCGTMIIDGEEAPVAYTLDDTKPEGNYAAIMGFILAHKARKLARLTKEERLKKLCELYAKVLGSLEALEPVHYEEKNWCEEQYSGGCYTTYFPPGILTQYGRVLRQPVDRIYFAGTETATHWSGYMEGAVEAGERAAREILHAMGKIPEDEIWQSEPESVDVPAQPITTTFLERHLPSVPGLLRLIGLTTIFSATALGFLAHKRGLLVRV
Put plainly: Inhibition of human recombinant MAOB expressed in insect cell microsomes using kynuramine as substrate after 20 mins by fluorescence spectrophotometric analysis. Also noted: species or system Microsome.

Series [2] is filed under the species Homo sapiens. Briefly: Selectivity index, ratio of Ki for human recombinant MAOA to Ki for human recombinant MAOB. A digest of the protocol: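 Ki values derived from IC50s by the Cheng–Prusoff equation. MAO-A used [S] 45 µM and Km 16.1 µM; MAO-B used [S] 30 µM and Km 22.7 µM. Index is Ki(MAO-A)/Ki(MAO-B).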
The species entered for series [3] is Homo sapiens. Put plainly: Selectivity index, ratio of IC50 for human recombinant MAOA to IC50 for human recombinant MAOB. A digest of the protocol:
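Ratio of IC50 for MAO-A to IC50 for MAO-B. Both IC50s from the kynuramine fluorescence assay: MAO-A with 45 µM kynuramine, MAO-B with 30 µM. Each run in triplicate.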

Series [4] concerns the target T2, Amine oxidase [flavin-containing] A (Homo sapiens, UniProt P21397).
T2 sequence (P21397 whole entry): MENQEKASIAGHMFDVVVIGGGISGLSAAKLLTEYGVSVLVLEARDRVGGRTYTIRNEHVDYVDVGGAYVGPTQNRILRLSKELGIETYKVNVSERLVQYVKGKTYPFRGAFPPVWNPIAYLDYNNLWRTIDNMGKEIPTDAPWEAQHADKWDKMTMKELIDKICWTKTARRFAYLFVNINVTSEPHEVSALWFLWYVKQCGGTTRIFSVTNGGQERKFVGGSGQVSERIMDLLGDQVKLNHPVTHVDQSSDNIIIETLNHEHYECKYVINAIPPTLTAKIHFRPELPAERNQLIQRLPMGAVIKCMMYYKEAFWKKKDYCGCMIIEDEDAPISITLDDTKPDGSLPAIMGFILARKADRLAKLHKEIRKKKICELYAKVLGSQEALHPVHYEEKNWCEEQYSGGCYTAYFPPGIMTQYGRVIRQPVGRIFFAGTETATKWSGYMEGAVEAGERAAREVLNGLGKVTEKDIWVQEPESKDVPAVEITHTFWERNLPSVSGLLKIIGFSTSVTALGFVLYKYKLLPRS
Briefly: Inhibition of human recombinant MAOA expressed in insect cell microsomes using kynuramine as substrate after 20 mins by fluorescence spectrophotometric analysis. Also on record: species or system Microsome. A digest of the protocol:
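Recombinant human MAO-A at 0.0075 mg protein/mL, started with enzyme, in 100 mM potassium phosphate pH 7.4 made isotonic with KCl, 4% DMSO. Inhibitor 0.003–100 µM, kynuramine 45 µM final. 20 min at 37 °C, stopped with NaOH. 4-Hydroxyquinoline read by fluorescence against a calibration curve. IC50 from one-site competition fit, triplicate, mean ± SD.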

For series [5], the target named is T1, Amine oxidase [flavin-containing] B. Briefly: Reversible inhibition of human recombinant MAOB expressed in insect cell microsomes using kynuramine as substrate assessed as residual activity at 100 times IC50 preincubated for 30 mins followed by 100 fold dilution measured after 20 mins by fluorescence spectrophotometric analysis relative to control. Also noted: species or system Microsome. Summed up: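 Recombinant human MAO-B (0.75 mg/ml) preincubated 30 min at 37 °C with inhibitor at 0, 10 or 100 × IC50 in pH 7.4 isotonic potassium phosphate with 4% DMSO. Diluted 100-fold with kynuramine to 30 µM substrate and 0.0075 mg/mL enzyme. Then 20 min at 37 °C. Residual 4-hydroxyquinoline formation measured by fluorescence, relative to no-inhibitor control. (R)-deprenyl at 10 × IC50 run as comparator.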

Series [6] deals with T2, Amine oxidase [flavin-containing] A. Put plainly: Ratio of compound IC50 to clorgyline IC50 for human recombinant MAOA.

The term IC50 denotes the point on the concentration scale where inhibition reaches its midpoint.

On to `N#Cc1ccc(Sc2ccc(Cl)cc2)cc1`, for which the IC50 in series [1] came out at 4.28 µM; in series [4], 18.2 µM. In addition, the Ratio Ki in series [2] was 2.6. For the same compound, the Ratio IC50 in series [3] is 4.3.

With `N#Cc1ccc(SCc2ccccc2)cc1`, the IC50 in series [1] came out at 1.58 µM; in series [4] it was 42.4 µM. For the same compound, the Ratio Ki in series [2] was 16. In series [3], the Ratio IC50 is 27.

Consider `N#Cc1ccc(SCc2ccc(Br)cc2)cc1C#N`, for which the 50% inhibitory concentration (IC50) stood at 0.025 µM in series [1] and 218 µM in series [4]. Besides, the Ratio Ki in series [2] worked out at 5330. The Activity in series [5] is reported as 48%. Besides, the Ratio IC50 in series [3] stood at 8720.

For `CC(C)CCSc1ccc(C#N)c(C#N)c1`, the IC50 came out at 0.242 µM in series [1] and 1.45 µM in series [4]. The Ratio Ki in series [2] came out at 3.7. In addition, in series [3], the Ratio IC50 was determined as 6.

For `COc1ccc(CSc2ccc(C#N)c(C#N)c2)cc1`, the half-maximal inhibitory concentration (IC50) came to 0.067 µM in series [1] and 129 µM in series [4]. Moreover, the Ratio Ki in series [2] was found to be 1180. Further, the Ratio IC50 in series [3] is 1920.

As to `N#Cc1ccc(Sc2ccc(Cl)cc2)cc1C#N`, the IC50 in series [1] was 0.114 µM; in series [4], 11.1 µM. Moreover, the Ratio Ki in series [2] came to 59.6. For the same compound, the Ratio IC50 in series [3] came out at 97.

Regarding `N#Cc1ccc(SCc2ccc(Cl)cc2)cc1`, the IC50 turned out to be 0.531 µM in series [1] and 20.3 µM in series [4]. Besides, in series [2], the Ratio Ki is 23. Also, the Ratio IC50 in series [3] is 38.

Consider `N#Cc1ccc(Sc2ccccc2)cc1`, for which the results for the IC50 in series [1] and in series [4] were 11.2 µM and 36.9 µM, respectively. Besides, in series [2], the Ratio Ki is 2. Moreover, the Ratio IC50 in series [3] is 3.3.

On to `N#Cc1ccc(SC2CCCCC2)cc1C#N`, for which the results for the IC50 in series [1] and in series [4] were 0.223 µM and 5.96 µM, respectively. The Ratio Ki in series [2] was 16.3. For the same compound, the Ratio IC50 in series [3] amounted to 27.

Take `N#Cc1ccc(SCc2ccccc2)cc1C#N`: the half-inhibitory concentration (IC50) in series [1] was found to be 0.167 µM; in series [4], 9.02 µM. Further, the Ratio Ki in series [2] amounted to 33. The Ratio IC50 in series [3] was determined as 54.

In the case of `N#Cc1ccc(SCc2ccc(F)cc2)cc1`, the 50% inhibitory concentration (IC50) was determined as 0.449 µM in series [1] and 54.7 µM in series [4]. Besides, the Ratio Ki in series [2] was found to be 75. Moreover, the Ratio IC50 in series [3] was found to be 122.

Regarding `N#Cc1ccc(SC2CCCCC2)cc1`, the IC50 in series [1] was 4.77 µM; in series [4] it was 9.87 µM. For the same compound, the Ratio Ki in series [2] came out at 1.3. Further, the Ratio IC50 in series [3] turned out to be 2.1.

Take `N#Cc1ccc(SCc2ccc(F)cc2)cc1C#N`: the results for the IC50 in series [1] and in series [4] were 0.034 µM and 2.1 µM, respectively. In addition, in series [2], the Ratio Ki amounted to 38. The Ratio IC50 in series [3] came to 62.

For `N#Cc1ccc(OCc2ccccc2)cc1`, the Ratio IC50 in series [3] was found to be 41.

In the case of `N#Cc1ccc(OCc2ccc(Br)cc2)cc1C#N`, the Ratio IC50 in series [3] was determined as 134.

In the case of `COc1ccc(CSc2ccc(C#N)cc2)cc1`, the half-inhibitory concentration (IC50) in series [1] is 0.861 µM; in series [4], 5.59 µM. Besides, in series [2], the Ratio Ki stood at 4. The Ratio IC50 in series [3] worked out at 6.5.

On to `N#Cc1ccc(OCc2ccccc2)cc1C#N`, for which the Ratio IC50 in series [3] turned out to be 227.

In the case of `N#Cc1ccc(SC2CCCC2)cc1C#N`, the values for the IC50 in series [1] and in series [4] were 0.887 µM and 2.78 µM, respectively. Besides, the Ratio Ki in series [2] was 1.9. Moreover, the Ratio IC50 in series [3] was 3.1.

`N#Cc1ccc(SCCc2ccccc2)cc1C#N`: the results for the IC50 in series [1] and in series [4] were 0.124 µM and 7.19 µM, respectively. The Ratio Ki in series [2] amounted to 35.5. In series [3], the Ratio IC50 amounted to 58.

With `N#Cc1ccc(SCCc2ccccc2)cc1`, the figures for the concentration for half-maximal inhibition (IC50) in series [1] and in series [4] were 1.81 µM and 54.3 µM, respectively. Besides, the Ratio Ki in series [2] came to 18. For the same compound, the Ratio IC50 in series [3] came out at 30.

For the compound `N#Cc1ccc(SCc2ccc(Br)cc2)cc1`, the IC50 in series [1] came out at 0.484 µM; in series [4], 129 µM. For the same compound, the Ratio Ki in series [2] worked out at 163. Further, the Ratio IC50 in series [3] was found to be 267.

Consider `N#Cc1ccc(Sc2ccccc2)cc1C#N`, for which the results for the 50% inhibitory concentration (IC50) in series [1] and in series [4] were 2.13 µM and 3.58 µM, respectively. For the same compound, the Ratio Ki in series [2] was determined as 1. Moreover, the Ratio IC50 in series [3] amounted to 1.7.

On to `N#Cc1ccc(SCc2ccc(Cl)cc2)cc1C#N`, for which the IC50 in series [1] was 0.014 µM; in series [4], 0.623 µM. Further, in series [2], the Ratio Ki came to 27. The Ratio IC50 was determined as 45 in series [3] and 240 in series [6].

As to `N#Cc1ccc(Sc2ccc(Br)cc2)cc1`, the IC50 was 0.637 µM in series [1] and 8.52 µM in series [4]. In addition, the Ratio Ki in series [2] was 8.2. The Ratio IC50 in series [3] stood at 13.

Consider `N#Cc1ccc(Sc2ccc(Br)cc2)cc1C#N`, for which the IC50 in series [1] amounted to 0.079 µM; in series [4], 19 µM. The Ratio Ki in series [2] was 147. The Ratio IC50 in series [3] was determined as 240.
